Results of several laboratories.
Values after ≈ are worked out from the molar mass of the structure shown.

| SMILES | tested on | observed | technique | strain | time | quantity | result |
| --- | --- | --- | --- | --- | --- | --- | --- |
| CCOC(=O)C1=C(C)NC(=O)NC1c1cn(-c2ccccc2)nc1-c1ccccc1 (stereo not shown) | Mycobacterium tuberculosis | microbial growth | resazurin | H37RV |  | MIC | 62.1 µM |
| Cn1c(COc2ccc3nc4ccc(=O)cc-4oc3c2)cnc1[N+](=O)[O-] | Mycobacterium tuberculosis | microbial growth |  |  | 7 days | MIC90 | > 256 µM |
| Cc1sc2c(c1C)C(c1ccc(Cl)cc1)=N[C@@H](CC(=O)OC(C)(C)C)c1nnc(C)n1-2 | Ramos | cell growth or viability | ATP luminescence |  | 72 h | IC50 | 0.545 µM |
| CC[C@@]1(O)C(=O)OCc2c1cc1n(c2=O)Cc2cc3ccccc3nc2-1 | HepG2 | cell growth or viability | MTT |  | 48 h | IC50 | 10.1 µM |
| Cc1cc(C(=O)O)ccc1-c1c2ccc(=O)cc-2oc2cc(OCc3ccc([N+](=O)[O-])o3)ccc12 | Mycobacterium tuberculosis | microbial growth |  |  | 7 days | MIC90 | 240 µM (≈ 113 µg/mL) |
| N.N.[Cl][Pt][Cl] | A-431 | cell growth or viability | MTT |  | 72 h | IC50 | 2.1 µM |
| CCOC(=O)C1=C(C)NC(=NN)NC1c1ccc(F)cc1 (stereo not shown) | Mycobacterium tuberculosis | microbial growth | resazurin | H37RV |  | MIC | 85.5 µM |
| Cn1c([N+](=O)[O-])cnc1COc1ccc2nc3ccc(=O)cc-3oc2c1 | Mycobacterium tuberculosis | microbial growth |  |  | 7 days | MIC90 | > 256 µM |
| COc1c(N2CC3CCCN(C(=O)OC(C)(C)C)C3C2)c(F)cc2c(=O)c(C(=O)OCc3cnc([N+](=O)[O-])s3)cn(C3CC3)c12 (stereo not shown) | Mycobacterium tuberculosis | microbial growth |  | H37RV |  | MIC | > 8 µM |
| COc1cccc(/C=N/N2C(=O)c3ccccc3NC2c2cccc(OC)c2O)c1O (stereo not shown) | Mycobacterium tuberculosis | microbial growth |  | ATCC25177 H37RA | 14 days | MIC | > 128 µg/mL |
| CCOC(=O)C1=C(C)N(C(C)=O)C(=O)NC1c1cn(-c2ccccc2)nc1-c1ccccc1 (stereo not shown) | Mycobacterium tuberculosis | microbial growth | resazurin | H37RV |  | MIC | 56.2 µM |
| NNC(=O)c1ccncc1 | Mycobacterium tuberculosis | microbial growth |  | ATCC25177 H37RA | 14 days | MIC | 8 µg/mL |
| C1N2CN3CN1CP(C2)C3.Cc1cc(C)n(C(C(=O)OC(C)C)n2nc(C)cc2C)n1.F[P-](F)(F)(F)(F)F.[Cu+] | A-431 | cell growth or viability | MTT |  | 72 h | IC50 | 11.3 µM |
